Key:
[1] = test system: Mus musculus; test: Analgesic activity in Albino mouse at 50 mg/kg, po assessed as thermal stimuli reaction time change after 30 mins by hot plate method relative to basal level; assay type: functional
How it was run: (§1)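 Hot-plate at 52 °C ± 0.1 °C with a 60 s cut-off, six mice per group. Dosing was oral, 50 mg/kg in 2% Tween 80. Latency to paw licking or jumping was recorded before dosing and at 0.5, 1 and 2 h. Results are given as % change from the pre-drug value, with one-way ANOVA and Duncan's test (P < 0.05).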

[2] = test system: Mus musculus; test: Analgesic activity in Albino mouse at 50 mg/kg, po assessed as thermal stimuli reaction time change after 30 mins by hot plate method relative to indomethacin; assay type: functional
[3] = test system: Mus musculus; test: Analgesic activity in Albino mouse at 50 mg/kg, po assessed as thermal stimuli reaction time change after 1 hr by hot plate method relative to basal level; assay type: functional; how it was run: as §1
[4] = test system: Mus musculus; test: Analgesic activity in Albino mouse at 50 mg/kg, po assessed as thermal stimuli reaction time change after 1 hr by hot plate method relative to indomethacin; assay type: functional
[5] = test system: Mus musculus; test: Analgesic activity in Albino mouse at 50 mg/kg, po assessed as thermal stimuli reaction time change after 2 hrs by hot plate method relative to basal level; assay type: functional; how it was run: as §1
[6] = test system: Mus musculus; test: Analgesic activity in Albino mouse at 50 mg/kg, po assessed as thermal stimuli reaction time change after 2 hrs mins by hot plate method relative to indomethacin; assay type: functional
[7] = test system: Mus musculus; test: Analgesic activity against visceral pain in Albino mouse assessed as acetic acid-induced writhing at 50 mg/kg, po after 30 mins; assay type: functional
How it was run: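 Mice (20–25 g, acclimatized 1 week, 12 h light/dark, 21–23 °C) given compound orally at 50 mg/kg as a suspension in 2% Tween 80. Negative controls got water in Tween 80. Visceral pain measured as acetic acid-induced writhing; indomethacin 50 mg/kg was the reference.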

[8] = test system: Mus musculus; test: Analgesic activity against visceral pain in Albino mouse assessed as acetic acid-induced writhing at 50 mg/kg, po after 30 mins relative to indomethacin; assay type: functional
[9] = test system: Rattus norvegicus; test: Antiinflammatory activity in Albino rat assessed as inhibition of carrageenan-induced edema at 50 mg/kg, po after 1 hr
[10] = test system: Rattus norvegicus; test: Antiinflammatory activity in Albino rat assessed as inhibition of carrageenan-induced edema at 50 mg/kg, po after 2 hrs
[11] = test system: Rattus norvegicus; test: Antiinflammatory activity in Albino rat assessed as inhibition of carrageenan-induced edema at 50 mg/kg, po after 3 hrs
[12] = test system: Rattus norvegicus; test: Antiinflammatory activity in Albino rat assessed as inhibition of carrageenan-induced edema at 50 mg/kg, po after 4 hrs
[13] = test system: Rattus norvegicus; test: Antiinflammatory activity in Albino rat assessed as inhibition of carrageenan-induced edema at 50 mg/kg, po after 5 hrs
[14] = test system: Rattus norvegicus; test: Antiinflammatory activity in Albino rat assessed as inhibition of carrageenan-induced edema at 50 mg/kg, po after 6 hrs

SMILES | Activity [1] [%] | Activity [2] | Activity [3] [%] | Activity [4] | Activity [5] [%] | Activity [6] | Activity [7] [%] | Activity [8] | inhibition in vivo at 50 mg/kg [9] [%] | inhibition in vivo at 50 mg/kg [10] [%] | inhibition in vivo at 50 mg/kg [11] [%] | inhibition in vivo at 50 mg/kg [12] [%] | inhibition in vivo at 50 mg/kg [13] [%] | inhibition in vivo at 50 mg/kg [14] [%]
Cc1ccc(-c2c(S(=O)(=O)c3ccccc3)cnc3cc(-c4ccccc4)nn23)cc1 | 15.2 | 0.35 | 18.6 | 0.24 | 15.2 | 0.19 | 28 | 0.32 | 42.5 | 41 | 36.4 | 22.6 | 28.2 | 15.5
Cc1ccc(-c2c(S(=O)(=O)c3ccccc3)cnc3cc(-c4ccc(Br)cc4)nn23)cc1 | 29 | 0.67 | 56.4 | 0.73 | 56.4 | 0.7 | 65.2 | 0.76 | 74.1 | 72.6 | 69.2 | 26.6 | 31.7 | 54.3
Cc1ccc(-c2c(S(=O)(=O)c3ccccc3)cnc3ncnn23)cc1 | 7.1 | 0.16 | 5.3 | 0.06 | 0 | 0 | – | 0 | 7.5 | 5.2 | 4.4 | 3.3 | 2.4 | 1.9
Cc1ccc(-c2c(S(=O)(=O)c3ccccc3)cnc3cc(C)nn23)cc1 | 16 | 0.37 | 16 | 0.21 | 5.3 | 0.07 | 30 | 0.35 | 25.8 | 25.2 | 23.2 | 14 | 8.1 | 8.7
Cc1ccc(-c2c(S(=O)(=O)c3ccccc3)cnc3c(Br)c(-c4ccccc4)nn23)cc1 | 43.8 | 1.02 | 78 | 1.02 | 68.4 | 0.84 | 85.6 | 0.99 | 65.5 | 61 | 54.8 | 12.5 | 0 | 6.6
O=S(=O)(c1ccccc1)c1cnc2cc(-c3ccc(Cl)cc3)nn2c1-c1ccc(Br)cc1 | 33 | 0.77 | 72.2 | 0.93 | 51.8 | 0.63 | 66.7 | 0.77 | 24.2 | 24.7 | 24.8 | 18.6 | 13.8 | 13.2
Cc1ccc(-c2c(S(=O)(=O)c3ccccc3)cnc3nc4ccccc4n23)cc1 | 9.2 | 0.21 | 23 | 0.3 | 21.5 | 0.26 | 9.1 | 0.1 | 7.3 | 5 | 4.2 | 0 | 0 | 0
O=S(=O)(c1ccccc1)c1cnc2ncnn2c1-c1ccc(Br)cc1 | 5.4 | 0.12 | 6.8 | 0.08 | 5.4 | 0.06 | 10.8 | 0.12 | 2.2 | 4.2 | 1.6 | 1.3 | 0.8 | 0.9
Cc1ccc(-c2cc3ncc(S(=O)(=O)c4ccccc4)c(-c4ccc(C)cc4)n3n2)cc1 | 25 | 0.58 | 67.1 | 0.87 | 57.5 | 0.71 | 74.4 | 0.86 | 54.6 | 42.6 | 31.2 | 20 | 17 | 11.6
Cc1cc2ncc(S(=O)(=O)c3ccccc3)c(-c3ccc(Br)cc3)n2n1 | 27 | 0.63 | 44.1 | 0.57 | 39.7 | 0.49 | 56.4 | 0.65 | 7.4 | 5.2 | 4.4 | 0 | 0 | 0
COc1ccc2c(c1)c(CC(=O)O)c(C)n2C(=O)c1ccc(Cl)cc1 [INDOMETHACIN] | 43 | – | 77.2 | – | 81 | – | 85.8 | – | 77 | 56 | 44 | 28.7 | 28.4 | 50
